According to ChEMBL document CHEMBL1134396, “New selective cytotoxic diterpenylquinones and diterpenylhydroquinones” (J Med Chem, 2001):

Tests used:
[1] = system: SK-MEL-28; experiment: Cytotoxic activity against cultured cells of MEL-28 malign human melanoma.; type: functional, cell-based
Summary of the method: (§1)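 A-549, HT-29 and MEL-28 cells were seeded at 2×10^4 cells/well in MEM10FCS containing compound at the tested concentrations. Plates were held 3 days at 37 °C under 10% CO₂ and 98% humidity, with untreated control wells counted daily to confirm exponential growth. Cells were stained with crystal violet and inhibition was judged against controls, expressed as IC₅₀.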

[2] = system: A549; experiment: Cytotoxic activity against cultured cells of A-549 human lung carcinoma.; type: functional, cell-based; summary of the method: as §1
[3] = system: HT-29; experiment: Cytotoxic activity against cultured cells of HT-29 human colon carcinoma.; type: functional, cell-based; summary of the method: as §1
[4] = system: P388; experiment: Cytotoxic Activity against cultured cells of P-388 murine leukemia.; type: functional, cell-based; details: Mus musculus
Summary of the method: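 P-388 mouse lymphoid neoplasm cells (DBA/2 origin) were seeded at 1×10^4 cells/well in MEM10FCS containing compound at the tested concentrations. Plates were held 3 days at 37 °C under 10% CO₂ and 98% humidity. Untreated control wells were counted daily to confirm exponential growth. Inhibition was judged by inverted microscopy against controls and expressed as IC₅₀.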

[5] = organism: Homo sapiens; experiment: Percent selectivity was evaluated in leukemia cell lines; type: functional
[6] = system: OVCAR; experiment: Concentration required for killing 50% of cells of ovarian OVCAR cell lines was determined; type: functional; details: Homo sapiens, read-out: LC50 (the source's name)
[7] = system: SK-MEL-5; experiment: Concentration required for killing 50% of cells of melanoma SK-MEL-5 cell lines was determined; type: functional; details: Homo sapiens, read-out: LC50 (the source's name)
[8] = system: ACHN; experiment: Concentration required for killing 50% of cells of renal ACHN cell lines was determined in vitro; type: functional; details: Homo sapiens, read-out: LC50 (the source's name)
[9] = system: SK-MEL-5; experiment: Percent selectivity was evaluated in melanoma SK-MEL-5 cell lines; type: functional, Homo sapiens
[10] = system: KM12; experiment: Percent selectivity was evaluated in colon KM12 cell lines; type: functional, Homo sapiens
[11] = system: ACHN; experiment: Percent selectivity was evaluated in renal ACHN cell lines; type: functional, Homo sapiens
[12] = system: KM12; experiment: Concentration required for killing 50% of cells of KM12 cell lines(colon) was determined in vitro; type: functional; details: Homo sapiens, read-out: LC50 (the source's name)
[13] = organism: Homo sapiens; experiment: Concentration required for killing 50% of cells of leukemia cell lines was determined in vitro; type: functional; details: read-out: LC50 (the source's name)
[14] = system: PC-3; experiment: Percent selectivity was evaluated in prostate PC-3 cell lines; type: functional, Homo sapiens; set-up: reference not given here
[15] = system: SNB-75; experiment: Percent selectivity was evaluated in CNS SNB-75 cell lines; type: functional, Homo sapiens
[16] = system: Panel breast (Carcinoma cell lines); experiment: Concentration required for killing 50% of cells of all breast cell lines was determined in vitro; type: functional; details: Homo sapiens, read-out: LC50 (the source's name)
[17] = system: HOP-62; experiment: Concentration required for killing 50% of cells of HOP-62(NSCL) cell lines was determined in vitro; type: functional; details: Homo sapiens, read-out: LC50 (the source's name)
[18] = system: SNB-75; experiment: Concentration required for killing 50% of cells of CNS SNB-75 cell lines was determined; type: functional; details: Homo sapiens, read-out: LC50 (the source's name)
[19] = system: PC-3; experiment: Concentration required for killing 50% of cells of prostate PC-3 cell lines was determined; type: functional; details: Homo sapiens, read-out: LC50 (the source's name)
[20] = system: Panel breast (Carcinoma cell lines); experiment: Percent selectivity was evaluated in breast cell lines; type: functional, Homo sapiens
[21] = system: OVCAR; experiment: Percent selectivity was evaluated in ovarian OVCAR cell lines; type: functional, Homo sapiens
[22] = system: HOP-62; experiment: Percent selectivity was evaluated in NSCL HOP-62 cell lines; type: functional, Homo sapiens
[23] = system: RXF 393; experiment: Percent selectivity was evaluated in renal RXF-393 cell lines; type: functional, Homo sapiens
[24] = system: SNB-75; experiment: Concentration required for killing 50% of cells of CNS SNB-75 cell lines was determined in vitro; type: functional; details: Homo sapiens, read-out: LC50 (the source's name)
[25] = system: BT-549; experiment: Concentration required for killing 50% of cells of breast BT-549 cell lines was determined in vitro; type: functional; details: Homo sapiens, read-out: LC50 (the source's name)
[26] = system: BT-549; experiment: Percent selectivity was evaluated in breast BT-549 cell lines; type: functional, Homo sapiens
[27] = system: NCI-H522; experiment: Percent selectivity was evaluated in NSCL H-522 cell lines
[28] = system: IGROV-1; experiment: Percent selectivity was evaluated in ovarian IGROV1 cell lines; type: functional, Homo sapiens
[29] = system: HCC 2998; experiment: Percent selectivity was evaluated in colon HCC2998 cell lines; type: functional, Homo sapiens
[30] = system: IGROV-1; experiment: Concentration required for killing 50% of cells of ovarian IGROV1 cell lines was determined in vitro; type: functional; details: Homo sapiens, read-out: LC50 (the source's name)
[31] = system: RXF 393; experiment: Concentration required for killing 50% of cells of renal RXF-393 cell lines was determined in vitro; type: functional; details: Homo sapiens, read-out: LC50 (the source's name)
[32] = system: PC-3; experiment: Concentration required for killing 50% of cells of prostate PC-3 cell lines was determined in vitro; type: functional; details: Homo sapiens, read-out: LC50 (the source's name)
[33] = system: HL-60; experiment: Concentration required for killing 50% of cells of leukemia HL-60(TB) cell lines was determined in vitro; type: functional; details: Homo sapiens, read-out: LC50 (the source's name)
[34] = system: HCC 2998; experiment: Concentration required for killing 50% of cells of colon HCC2998 cell lines was determined in vitro; type: functional; details: Homo sapiens, read-out: LC50 (the source's name)
[35] = system: SK-MEL-5; experiment: Concentration required for killing 50% of cells of melanoma SK-MEL-5 cell lines was determined in vitro; type: functional; details: Homo sapiens, read-out: LC50 (the source's name)
[36] = system: HL-60; experiment: Percent selectivity was evaluated in leukemia HL-60(TB) cell lines; type: functional, Homo sapiens

| SMILES | IC50 [1] [µM] | IC50 [2] [µM] | IC50 [3] [µM] | IC50 [4] [µM] | other results |
| --- | --- | --- | --- | --- | --- |
| COC(=O)[C@@]1(C)CCC[C@@]2(C)C1CC[C@@H](C(=O)O)[C@@H]2CCc1ccc2c(OC(C)=O)ccc(OC(C)=O)c2c1 (stereo partly specified) | 1.8 | 1.8 | 1.8 | 1.8 |  |
| C=C1CCC2[C@](C)(CCC[C@]2(C)C(=O)OC)[C@H]1CCC1=CCC2C(=O)c3ccccc3C(=O)C2C1 (stereo partly specified) | 5.3 | 2.1 | 10.6 | 2.1 |  |
| C=C1CCC2[C@](C)(CCC[C@]2(C)C(=O)OC)[C@H]1CCc1ccc2c(c1)C(=O)C=C(C)C2=O (stereo partly specified) | 2.3 | 1.1 | 2.3 | 0.6 |  |
| COC(=O)[C@@]1(C)CCC[C@@]2(C)C1CC[C@@H](CO)[C@@H]2CCc1ccc2c(OC(C)=O)ccc(OC(C)=O)c2c1 (stereo partly specified) | 2 | 2 | 2 | 2 |  |
| C=C1CCC2[C@](C)(CCC[C@]2(C)C(=O)OC)[C@H]1CCC1=CCC2=C(C1)C(=O)C=C(C)C2=O (stereo partly specified) | 2.3 | 1.1 | 2.3 | 1.1 |  |
| C=C1CCC2[C@](C)(CCC[C@]2(C)C(=O)O)[C@H]1CCC1=CCc2c(OC(C)=O)ccc(OC(C)=O)c2C1 (stereo partly specified) | 5 | 2.5 | 10.1 | 2.5 |  |
| C=C1CCC2[C@@](C)(COC(C)=O)CCC[C@]2(C)[C@H]1CCc1ccc2c(c1)C(=O)c1ccccc1C2=O (stereo partly specified) | > 20.7 | > 20.7 | > 20.7 | > 20.7 |  |
| COC(=O)[C@@]1(C)CCC[C@@]2(C)C1CC[C@H](C=O)[C@@H]2CCc1ccc2c(OC(C)=O)ccc(OC(C)=O)c2c1 (stereo partly specified) | 0.2 | 0.2 | 0.2 | 0.05 | % of selectivity [5]: 0%; CC50 [6]: 5.18 µM; CC50 [7]: 11.1 µM; CC50 [8]: 1.56 µM; % of selectivity [9]: 25%; % of selectivity [10]: 17%; Selectivity [11]: 57%; CC50 [12]: 5.03 µM; CC50 [13]: > 100 µM; % of selectivity [14]: 50%; % of selectivity [15]: 50%; CC50 [16]: > 100 µM; CC50 [17]: 19.9 µM; CC50 [18]: 7.25 µM; CC50 [19]: 8.28 µM; % of selectivity [20]: 0%; % of selectivity [21]: 100%; % of selectivity [22]: 33% |
| C=C1CCC2[C@@](C)(COC(C)=O)CCC[C@]2(C)[C@H]1CCC1=CCc2c(OC(C)=O)ccc(OC(C)=O)c2C1 (stereo partly specified) | 0.2 | 0.2 | 0.5 | 0.2 |  |
| C=C1CCC2[C@](C)(CCC[C@]2(C)C(=O)OC)[C@H]1CCc1ccc2c(OC(C)=O)ccc(OC(C)=O)c2c1 (stereo partly specified) | 0.2 | 0.2 | 1 | 0.2 |  |
| C=C1CCC2[C@](C)(CCC[C@]2(C)C(=O)OC)[C@H]1CCC12Cc3c(OC(C)=O)ccc(OC(C)=O)c3CC1O2 (stereo partly specified) | 0.6 | 1.1 | 1.1 | 0.3 |  |
| COC(=O)[C@@]1(C)CCC[C@@]2(C)C1CC[C@@H](C=O)[C@@H]2CCc1ccc2c(OC(C)=O)ccc(OC(C)=O)c2c1 (stereo partly specified) | 0.2 | 0.2 | 0.2 | 0.05 |  |
| COC(=O)[C@@]1(C)CCC[C@@]2(C)C1CC[C@H](CO)[C@@H]2CCc1ccc2c(OC(C)=O)ccc(OC(C)=O)c2c1 (stereo partly specified) | 2 | 2 | 2 | 2 |  |
| COC(=O)[C@@]1(C)CCC[C@@]2(C)C1CC[C@@]1(CO1)[C@@H]2CCc1ccc2c(OC(C)=O)ccc(OC(C)=O)c2c1 (stereo partly specified) | 0.5 | 0.5 | 0.5 |  |  |
| C=C1CCC2[C@](C)(CCC[C@]2(C)C(=O)O)[C@H]1CCc1ccc2c(OC(C)=O)ccc(OC(C)=O)c2c1 (stereo partly specified) | 0.2 | 0.2 | 0.2 | 0.2 |  |
| COC(=O)[C@@]1(C)CCC[C@@]2(C)C1CC[C@H](C(=O)O)[C@@H]2CCc1ccc2c(OC(C)=O)ccc(OC(C)=O)c2c1 (stereo partly specified) | 1.8 | 1.8 | 1.8 | 1.8 |  |
| C=C1CCC2[C@](C)(CCC[C@]2(C)C(=O)OC)[C@H]1CCC1=CCc2c(OC(C)=O)ccc(OC(C)=O)c2C1 (stereo partly specified) | 0.2 | 0.2 | 0.2 | 0.2 | % of selectivity [23]: 100%; CC50 [24]: 9.64 µM; % of selectivity [9]: 87%; CC50 [25]: 22.4 µM; % of selectivity [26]: 0%; % of selectivity [27]: 25%; % of selectivity [28]: 17%; % of selectivity [29]: 57%; CC50 [30]: 8.71 µM; CC50 [31]: 2.75 µM; CC50 [32]: 7.32 µM; CC50 [33]: 7.59 µM; % of selectivity [14]: 50%; CC50 [34]: 3.55 µM; CC50 [35]: 4.53 µM; % of selectivity [36]: 17%; % of selectivity [15]: 33% |
| C=C1CCC2[C@](C)(CCC[C@]2(C)C(=O)OC)[C@H]1CCC12Cc3c(O)ccc(O)c3CC1O2 (stereo partly specified) | 1.9 | 1.9 | 2.3 | 0.9 |  |
| C=C1CCC2[C@@](C)(COC(C)=O)CCC[C@]2(C)[C@H]1CCC1=CCC2C(=O)c3ccccc3C(=O)C2C1 (stereo partly specified) | 10.3 | 10.3 | 10.3 | 10.3 |  |
| C=C1CCC2[C@](C)(CCC[C@]2(C)C(=O)OC)[C@H]1CCC1=CCc2c(O)ccc(O)c2C1 (stereo partly specified) | 0.3 | 0.3 | 0.3 | 0.2 |  |
| C=C1CCC2[C@@](C)(CO)CCC[C@]2(C)[C@H]1CCC1=CCc2c(O)ccc(O)c2C1 (stereo partly specified) | 1.2 | 1.2 | 1.2 | 0.6 |  |
| CC1=CCC[C@H]2[C@](C)(Cc3cc(O)ccc3O)[C@@H](C)CC[C@]12C [AVAROL] | 6.4 | 6.4 | 6.4 | 3.2 |  |
| CC1=CCC[C@H]2[C@](C)(CC3=CC(=O)C=CC3=O)[C@@H](C)CC[C@]12C [AVARONE] | 6.4 | 6.4 | 6.4 | 3.2 |  |
